Shown are actives, neighbours in structure and some others; about 0.79% of the full set was active somewhere.
bIAP inhibitor = blocks bovine intestinal alkaline phosphatase activity | purified bovine IAP, CDP-star luminescence, 30 min | inhibition, % at 20 µM | 190,000 tested, under 10 active;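 active = over 50% inhibition of intestinal alkaline phosphatase at 20 µM in the single-dose screen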
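test system = bovine IAP enzyme | medium = DEA buffer 100 mM, pH 9.8, with MgCl2 1.0 mM, ZnCl2 0.02 mM | detection = luminescence | dosing = single compound dose of 20 µM, 2% DMSO final | incubation = 30 min reaction at room temperature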
mIAP activ = increases mouse intestinal alkaline phosphatase activity | muIAP, CDP-Star luminescence, 30 min; stronger effect = higher value; 1 = vehicle-only enzyme signal, 0 = enzyme-free wells | actives 0.24% (n = 330,000) | activation factor at 10 µM | AID 2805;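 active = activation factor of at least 2 at 20 µM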
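Assay system: mouse IAP enzyme; Reagent: CDP-Star chemiluminescent phosphatase substrate; Compound: DMSO-dissolved test compounds; Incubation: 30 min, room temperature; Technique: luminescence from enzymatic CDP-Star hydrolysis; Controls: DMSO-only wells and no-enzyme negative control.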
mIAP block = blocks mouse intestinal alkaline phosphatase | inhibition, % at 10 µM | purified mouse IAP, CDP-Star luminescence, 30 min | actives 0.2% (n = 330,000);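 active = inhibition of at least 40% at 10 µM in the primary screen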
hIAP inh = blocks human intestinal alkaline phosphatase. P09923. purified IAP, CDP-Star luminescence, 30 min. inhibition, % at 10 µM. actives 0.12% (n = 330,000);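 active = inhibition reaching a set limit with compound at 10 µM in the primary screen, cut at about 35% in these data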
Target sequence (P09923 whole entry, looked up): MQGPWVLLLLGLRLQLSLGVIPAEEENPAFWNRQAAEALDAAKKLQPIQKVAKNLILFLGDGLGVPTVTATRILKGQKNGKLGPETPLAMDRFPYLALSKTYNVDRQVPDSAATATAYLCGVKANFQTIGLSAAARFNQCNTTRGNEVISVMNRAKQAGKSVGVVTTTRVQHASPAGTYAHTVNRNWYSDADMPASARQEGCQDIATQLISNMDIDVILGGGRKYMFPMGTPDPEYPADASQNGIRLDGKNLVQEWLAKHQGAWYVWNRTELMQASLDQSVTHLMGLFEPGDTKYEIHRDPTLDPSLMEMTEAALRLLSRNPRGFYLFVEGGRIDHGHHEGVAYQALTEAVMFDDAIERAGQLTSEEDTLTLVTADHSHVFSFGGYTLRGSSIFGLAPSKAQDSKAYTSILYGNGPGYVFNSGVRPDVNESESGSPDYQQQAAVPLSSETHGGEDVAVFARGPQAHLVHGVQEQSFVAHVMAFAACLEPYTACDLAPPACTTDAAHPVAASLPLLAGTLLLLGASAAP
bIAP act = intestinal alkaline phosphatase (bovine) activation; purified bovine IAP, CDP-star luminescence, 30 min; stronger effect = higher value; fold of DMSO-control signal, blank-subtracted; AID 1016; activation factor at 20 µM; actives 0.17% (n = 200,000);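 active = activation factor of 2 or more at 20 µM, a signal rise over negative controls twice the positive control's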
hIAP activ = human IAP activation. purified human IAP, CDP-Star luminescence, 30 min; stronger effect = higher value; 1 = vehicle-only enzyme, 0 = enzyme-free background. activation factor at 10 µM. actives 0.16% (n = 330,000). AID 2524;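 active = activation factor of the enzyme at least 2-fold when tested at 20 µM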
hIAP act conf = human IAP activation confirmation; shares compounds with hIAP activ; purified IAP, CDP-Star luminescence, 30 min; stronger effect = lower value; activation (%Activity, negative = activation), % at 8.3 µM; actives 10% (n = 880); AID 434926;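 active = at least twofold enzyme activation in any of six single-dose repeats, which the averaged readout prints as negative percent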
mIAP inh confirm = mouse IAP inhibition confirmation; actives 4.7% (n = 11,000); shares compounds with mIAP block; inhibition, % at 10 µM; purified mouse IAP, CDP-Star luminescence, 30 min;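 active = inhibition of at least 40% at 10 µM in either of the two replicates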
Each line names hits and unclear results; the compound was inactive in the other large screens (follow-up assays come after a bar, where shown).

COc1ccc(N=Cc2sc3ccccc3c2Cl)cc1	hIAP inh 38 | hIAP act conf inactive
Cc1cc(N(C)/N=C/c2ccccc2O)nc(-c2ccccc2O)n1	hIAP activ 2.3 | hIAP act conf inactive
CCOc1ccc(CCNC(=O)CCC(=O)N2CCOc3ccccc32)cc1OCC	none (no result: bIAP inhibitor, bIAP act)
CSc1nsc(SC)c1NC(=O)OCc1ccccc1	none
O=C(CSc1ncn[nH]1)NCCc1ccccc1	hIAP activ 2.6 | hIAP act conf -113
CN(CC(=O)Nc1ccc(N2CCOCC2)cc1)C(=O)c1cc(F)c(F)cc1Cl	none (no result: bIAP inhibitor, bIAP act)
CC(=O)c1ccc(S(=O)(=O)N(C)C(C)CCc2ccco2)cc1 (configuration not stated)	none (no result: bIAP inhibitor, bIAP act)
CCC(C)[C@@H]1NC(=O)N(CCCN2CCCC2=O)C1=O (some centres not stated)	none (no result: bIAP inhibitor, bIAP act)
O=C1NC(=O)/C(=C\c2ccc(O)cc2O)S1	mIAP block 71, hIAP inh 84 | hIAP act conf inactive | mIAP inh confirm 85
CCOC(=O)c1cnc(-n2nc(C)cc2C)nc1NNc1nc(C)cc(C)n1	none (no result: bIAP inhibitor, bIAP act) | hIAP act conf inactive
Nc1nnnn1/N=C/c1ccco1	none
CCCn1c(=O)c2c(nc3n2CCS3)n(C)c1=O	none
COc1cc(CN2CCN(Cc3cccc(OC)c3OC)CC2)cc(OC)c1	none (no result: bIAP inhibitor, bIAP act)
CC1C(=O)NN=C1C(=O)N/N=C\c1ccc(O)cc1O (configuration not stated)	mIAP block 65, hIAP activ 2.5 | hIAP act conf -79 | mIAP inh confirm 60
Nc1c(/C=C2/C=CC(=O)C(O)=C2)c(=O)nc2sc(CC(=O)N3CCCCC3)nn12	mIAP block 61, hIAP inh 54 (no result: bIAP inhibitor, bIAP act) | hIAP act conf inactive | mIAP inh confirm 83
O=C(O)C(c1ccccc1)N1C(=O)/C(=C\c2ccc(O)c(O)c2)SC1=S (configuration not stated)	mIAP block 67, hIAP inh 75 (no result: bIAP inhibitor, bIAP act) | hIAP act conf inactive | mIAP inh confirm 79
CNc1nnc(-c2cc3ccccc3oc2=O)s1	mIAP block 58, hIAP inh 73 (no result: bIAP inhibitor) | hIAP act conf inactive | mIAP inh confirm 66
CC(=O)c1ccc(OCc2ccc(C(=O)c3ccccc3)cc2)cc1	none
COc1cc(NC(=O)NCC2CCN(Cc3ccccc3Cl)CC2)cc(OC)c1OC	mIAP activ 4, hIAP activ 2.6 (no result: bIAP inhibitor, bIAP act) | hIAP act conf -142 | mIAP inh confirm inactive
O=C1C2CC=CCC2C(=O)N1c1ccc(NCCc2ccc(O)cc2)c([N+](=O)[O-])c1 (configuration not stated)	none
Cc1ccc(NC(=O)CC2CCCC2)c(Br)c1	none (no result: bIAP inhibitor, bIAP act)
O=c1c(O[C@@H]2O[C@H](CO)[C@@H](O)[C@H](O)[C@H]2O)c(-c2ccc(O)c(O)c2)oc2cc(O)cc(O)c12	mIAP block 55, hIAP inh 57 | hIAP act conf inactive | mIAP inh confirm 58
Cc1cc(NS(=O)(=O)c2ccc(Nc3nc(-c4ccc(C)c(C)c4)cs3)cc2)no1	none (no result: bIAP inhibitor)
CCn1ncc(CN2CCC(C(=O)Nc3cccc(-c4cccc(F)c4)c3)CC2)c1C	mIAP activ 3.5, hIAP activ 4 (no result: bIAP inhibitor, bIAP act) | hIAP act conf inactive | mIAP inh confirm inactive
CCn1nc(C)c(CN2CCC(C(=O)Nc3cccc(-c4cccc(Cl)c4)c3)CC2)c1C	mIAP activ 8.2, hIAP activ 8.7 (no result: bIAP inhibitor, bIAP act) | hIAP act conf inactive | mIAP inh confirm inactive
Cc1cc(Br)c(NC(=O)Cn2c([N+](=O)[O-])cnc2C)cc1C	none (no result: bIAP inhibitor, bIAP act)
COc1cccc(/C=N/NC(=O)c2cc(-c3cccn3C)n[nH]2)c1O	hIAP activ 2.4 | hIAP act conf inactive
Cc1ccc(S(=O)(=O)N(CC(=O)Nc2ccc(Cl)cc2)C(=O)N2CCN(C)CC2)cc1	none (no result: bIAP inhibitor, bIAP act)
Nc1c(/C=C2/C=CC(=O)C(O)=C2)c(=O)nc2sc(CC(=O)N3CCCC3)nn12	mIAP block 58, hIAP inh 48 (no result: bIAP inhibitor, bIAP act) | hIAP act conf inactive | mIAP inh confirm 78
CC(C)c1ccc(NC(=O)NC2CCN(CC(=O)Nc3cccc4ccccc34)CC2)cc1	mIAP activ 4.2, hIAP activ 2.2 | hIAP act conf inactive | mIAP inh confirm inactive
Cc1ccc([N+](=O)[O-])cc1S(=O)(=O)Nc1ccc(O)c(Sc2ncn[nH]2)c1	mIAP block 73, hIAP inh 73 (no result: bIAP inhibitor, bIAP act) | hIAP act conf inactive | mIAP inh confirm 89
Cc1ccc(F)c([C@H]2C3C=CCC(c4ccccc4)C3C(=O)N2Cc2ccccc2)c1 (some centres not stated)	none (no result: bIAP inhibitor, bIAP act)
O=C1c2ccccc2C(=O)N1Cc1ccc2c(c1)OCO2	hIAP activ 2 | hIAP act conf inactive
CN(CC(=O)NC(c1ccccc1)c1ccccc1)Cc1nc2ccccc2c(=O)[nH]1	mIAP activ 2.1, bIAP act 2.5, hIAP activ 2.2 | hIAP act conf inactive | mIAP inh confirm inactive
Cc1ccc(C2=NN(C3=NN=C(N)Cc4ncnn43)C(O)(C(F)(F)F)C2)cc1 (configuration not stated)	none
CCOC(=O)/C(C#N)=C/c1c(N2CCN(CC)CC2)nc2c(C)cccn2c1=O	none (no result: bIAP inhibitor, bIAP act)
O=C(/C=C\c1ccc2c(c1)OCO2)Nc1nnc(SCC(=O)OCc2ccccc2)s1	none
c1ccc2c(c1)CC/C2=N/Nc1nc2ccccc2[nH]1	none
Cc1ccc(NC(=O)C2CC(=O)Nc3nc4ccccc4n32)c(C)c1 (configuration not stated)	mIAP activ 3.5, hIAP activ 2.7 (no result: bIAP inhibitor, bIAP act) | hIAP act conf inactive | mIAP inh confirm inactive
CCNC(=O)COC(=O)c1ccc(-c2nc3ccccc3s2)s1	none
O=C1/C(=C\c2cccc(O)c2O)SC(=S)N1Cc1ccccc1	mIAP block 41, hIAP inh 45 (no result: bIAP inhibitor, bIAP act) | hIAP act conf inactive | mIAP inh confirm 63
CCN1/C(=C/C=C/c2sc3ccccc3[n+]2CC)Sc2ccccc21	mIAP block 48, hIAP inh 37 (no result: bIAP inhibitor, bIAP act) | hIAP act conf inactive | mIAP inh confirm 51
Cc1cc(-c2c(C(=O)N3CCOCC3)c(C)nn2-c2ccccc2)no1	none (no result: bIAP inhibitor, bIAP act)

Bioassay records from PubChem.
